{"source": "ChEMBL document CHEMBL1147480", "about": "“Synthesis, absolute stereochemistry and molecular design of the new antifungal and antibacterial antibiotic produced by Streptomyces sp.201” (2004)", "format_in_all_cases": "functional", "key": {"Bacillus subtilis": {"tested_on": "Bacillus subtilis", "test": "Minimum inhibitory concentration required for antibacterial activity against Bacillus subtilis", "how_it_was_run": "(§1)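 Broth tube dilution in nutrient broth (5 mL final volume). The compound was diluted in phosphate buffer pH 7.4 and culture broth to final concentrations of 1–600 µg/mL. Inoculum was adjusted to 3×10^5 CFU/mL in Ringer's solution, then incubated at 35 °C for 24 h. Tubes without visible growth were subcultured (10 µL) onto agar plates at 35 °C and checked microscopically for growth.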"}, "Escherichia coli": {"tested_on": "Escherichia coli", "test": "Minimum inhibitory concentration required for antibacterial activity against Escherichia coli", "how_it_was_run": "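Broth tube dilution in nutrient broth; stock in sulfoxide solvent, diluted in phosphate buffer pH 7.4 and culture broth to final 1–600 µg/mL. Inoculum in Ringer's solution, 3×10^5 CFU/mL; 35 °C for 24 h. Tubes without visible growth subcultured (10 µL) onto agar plates at 35 °C, growth checked by microscope.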"}, "Proteus vulgaris": {"tested_on": "Proteus vulgaris", "test": "Minimum inhibitory concentration required for antibacterial activity against Proteus vulgaris", "how_it_was_run": "as §1"}, "Thanatephorus cucumeris": {"tested_on": "Thanatephorus cucumeris", "test": "Minimum fungicidal concentration required against Rhizoctonia solani", "how_it_was_run": "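Tube assay in molten M2 agar (g/L: yeast extract 5.00, NaCl 10.00, KH2PO4 0.10, MgSO4·7H2O 0.05, dextrose 10.00, agar 15.0, pH 7.1). Stock in sulfoxide solvent, diluted in phosphate buffer pH 7.4 and culture broth; final 1–600 µg/mL. Spore suspension in Ringer's solution, 3×10^5 CFU/mL; 35 °C, 48 h. MFC = lowest concentration killing 95% of inoculum.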"}, "[1]": {"tested_on": "Mycobacterium tuberculosis", "test": "Minimum inhibitory concentration required for antibacterial activity against Mycobacterium tuberculosis", "how_it_was_run": "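Tube dilution in M-33 broth (yeast extract, tryptone, glucose, pH 7.0; 5 mL final volume). Test agent was diluted in phosphate buffer pH 7.4 and broth to a final 1–600 µg/mL. Inoculum was 3×10^5 CFU/mL prepared in Ringer's solution, incubated at 35 °C for 120 h. Clear tubes were subcultured (10 µL) on agar at 35 °C and examined under a microscope for growth.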"}}}
{"smiles": "CCCCCOC(=O)c1ccncc1", "note": "[ISONICOTINIC ACID PENTYL ESTER]", "values": [{"measurement": "MIC", "setting": "Bacillus subtilis", "value": 20, "unit": "µg/mL"}, {"measurement": "MIC", "setting": "Escherichia coli", "value": 20, "unit": "µg/mL"}, {"measurement": "MIC", "setting": "Proteus vulgaris", "value": 14, "unit": "µg/mL"}, {"measurement": "MFC", "setting": "Thanatephorus cucumeris", "value": 14, "unit": "µg/mL"}, {"measurement": "MIC", "setting": "[1]", "value": 10, "unit": "µg/mL"}]}
{"smiles": "CCCCCCCOC(=O)c1ccncc1", "note": "[ISONICOTINIC ACID HEPTYL ESTER]", "values": [{"measurement": "MIC", "setting": "Bacillus subtilis", "value": 24, "unit": "µg/mL"}, {"measurement": "MIC", "setting": "Escherichia coli", "value": 16, "unit": "µg/mL"}, {"measurement": "MIC", "setting": "Proteus vulgaris", "value": 16, "unit": "µg/mL"}, {"measurement": "MFC", "setting": "Thanatephorus cucumeris", "value": 15, "unit": "µg/mL"}, {"measurement": "MIC", "setting": "[1]", "value": 16, "unit": "µg/mL"}]}
{"smiles": "CCCCC[C@H](C)COC(=O)c1ccncc1", "note": "[(S)-2-METHYLHEPTYL ISONICOTINATE]", "values": [{"measurement": "MIC", "setting": "Bacillus subtilis", "value": 20, "unit": "µg/mL"}, {"measurement": "MIC", "setting": "Escherichia coli", "value": 40, "unit": "µg/mL"}, {"measurement": "MIC", "setting": "Proteus vulgaris", "value": 14, "unit": "µg/mL"}, {"measurement": "MFC", "setting": "Thanatephorus cucumeris", "value": 32, "unit": "µg/mL"}, {"measurement": "MIC", "setting": "[1]", "value": 14, "unit": "µg/mL"}]}
{"smiles": "CCCCCCCCOC(=O)c1ccncc1", "note": "[ISONICOTINIC ACID OCTYL ESTER]", "values": [{"measurement": "MIC", "setting": "Bacillus subtilis", "value": 16, "unit": "µg/mL"}, {"measurement": "MIC", "setting": "Escherichia coli", "value": 12, "unit": "µg/mL"}, {"measurement": "MIC", "setting": "Proteus vulgaris", "value": 6, "unit": "µg/mL"}, {"measurement": "MFC", "setting": "Thanatephorus cucumeris", "value": 18, "unit": "µg/mL"}, {"measurement": "MIC", "setting": "[1]", "value": 8, "unit": "µg/mL"}]}
{"smiles": "CCCCCCCCCCCCCCCCCCOC(=O)c1ccncc1", "note": "[ISONICOTINIC ACID OCTADECYL ESTER]", "values": [{"measurement": "MIC", "setting": "Bacillus subtilis", "value": 600, "unit": "µg/mL"}, {"measurement": "MIC", "setting": "Escherichia coli", "value": 56, "unit": "µg/mL"}, {"measurement": "MIC", "setting": "Proteus vulgaris", "value": 500, "unit": "µg/mL"}, {"measurement": "MFC", "setting": "Thanatephorus cucumeris", "value": 600, "unit": "µg/mL"}, {"measurement": "MIC", "setting": "[1]", "value": 320, "unit": "µg/mL"}]}
{"smiles": "CCCCOC(=O)c1ccncc1", "note": "[ISONICOTINIC ACID BUTYL ESTER]", "values": [{"measurement": "MIC", "setting": "Bacillus subtilis", "value": 600, "unit": "µg/mL"}, {"measurement": "MIC", "setting": "Escherichia coli", "value": 500, "unit": "µg/mL"}, {"measurement": "MIC", "setting": "Proteus vulgaris", "value": 500, "unit": "µg/mL"}, {"measurement": "MFC", "setting": "Thanatephorus cucumeris", "value": 600, "unit": "µg/mL"}, {"measurement": "MIC", "setting": "[1]", "value": 280, "unit": "µg/mL"}]}
{"smiles": "CCCCCCOC(=O)c1ccncc1", "note": "[ISONICOTINIC ACID HEXYL ESTER]", "values": [{"measurement": "MIC", "setting": "Bacillus subtilis", "value": 50, "unit": "µg/mL"}, {"measurement": "MIC", "setting": "Escherichia coli", "value": 35, "unit": "µg/mL"}, {"measurement": "MIC", "setting": "Proteus vulgaris", "value": 36, "unit": "µg/mL"}, {"measurement": "MFC", "setting": "Thanatephorus cucumeris", "value": 44, "unit": "µg/mL"}, {"measurement": "MIC", "setting": "[1]", "value": 24, "unit": "µg/mL"}]}
{"smiles": "CCCCC[C@@H](C)COC(=O)c1ccncc1", "note": "[ISONICOTINIC ACID 2-METHYL-HEPTYL ESTER]", "values": [{"measurement": "MIC", "setting": "Bacillus subtilis", "value": 16, "unit": "µg/mL"}, {"measurement": "MIC", "setting": "Escherichia coli", "value": 30, "unit": "µg/mL"}, {"measurement": "MIC", "setting": "Proteus vulgaris", "value": 6, "unit": "µg/mL"}, {"measurement": "MFC", "setting": "Thanatephorus cucumeris", "value": 24, "unit": "µg/mL"}, {"measurement": "MIC", "setting": "[1]", "value": 10, "unit": "µg/mL"}]}
